Experimental findings from ChEMBL document CHEMBL5705888, “Substrate specificity and inhibitors of LRRK2, a protein kinase mutated in Parkinson's disease” (Biochem J, 2009) are described below.

The target in assay [1] is T1, Dual specificity tyrosine-phosphorylation-regulated kinase 3 (Homo sapiens) (UniProt O43781).
T1 sequence (whole entry): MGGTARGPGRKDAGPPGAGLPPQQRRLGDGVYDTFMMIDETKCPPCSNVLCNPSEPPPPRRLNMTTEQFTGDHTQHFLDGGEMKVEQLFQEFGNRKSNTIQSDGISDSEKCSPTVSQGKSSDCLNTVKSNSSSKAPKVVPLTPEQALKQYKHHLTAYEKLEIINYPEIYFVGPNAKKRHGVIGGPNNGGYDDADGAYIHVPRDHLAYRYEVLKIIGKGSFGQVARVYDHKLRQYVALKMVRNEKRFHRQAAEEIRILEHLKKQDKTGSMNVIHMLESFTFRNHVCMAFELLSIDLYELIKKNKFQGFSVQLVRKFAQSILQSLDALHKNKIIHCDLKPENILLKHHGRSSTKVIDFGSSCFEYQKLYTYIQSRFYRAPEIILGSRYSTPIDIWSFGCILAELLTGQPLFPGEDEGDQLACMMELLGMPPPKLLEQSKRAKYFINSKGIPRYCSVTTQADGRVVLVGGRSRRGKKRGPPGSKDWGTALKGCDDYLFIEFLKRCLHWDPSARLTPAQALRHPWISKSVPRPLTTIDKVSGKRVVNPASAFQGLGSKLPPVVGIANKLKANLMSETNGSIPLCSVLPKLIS
The experiment in a line: Inhibition of DYRK3 (unknown origin) at 10 uM incubated for 30 mins in presence of [gamma-33P]ATP by multidrop micro reagent based assay relative to control.

Assay [2] concerns the target Ribosomal protein S6 kinase alpha-5 (Homo sapiens) (UniProt O75582). Kind of assay: Inhibition of MSK1 (unknown origin) at 10 uM incubated for 30 mins in presence of [gamma-33P]ATP by multidrop micro reagent based assay relative to control. An outline of the steps:
(§1)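 Single-concentration screen across a panel of 85 protein kinases. Activity is expressed as a percentage of control incubations run without inhibitor.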

In assay [3] the target is Dual specificity tyrosine-phosphorylation-regulated kinase 1A (Homo sapiens) (UniProt Q13627). The experiment in a line: Inhibition of DYRK1A (unknown origin) at 10 uM incubated for 30 mins in presence of [gamma-33P]ATP by multidrop micro reagent based assay relative to control; values are per cent of control.
Assay [4] addresses Mitogen-activated protein kinase kinase kinase 11 (Homo sapiens) (UniProt Q16584). The experiment in a line: Inhibition of MLK3 (unknown origin) at 10 uM incubated for 30 mins in presence of [gamma-33P]ATP by multidrop micro reagent based assay relative to control.
Assay [5] addresses Maternal embryonic leucine zipper kinase (Homo sapiens) (UniProt Q14680). The experiment in a line: Inhibition of MELK (unknown origin) at 10 uM incubated for 30 mins in presence of [gamma-33P]ATP by multidrop micro reagent based assay relative to control; values are per cent of control.
Assay [6] concerns the target T2, Serine/threonine-protein kinase Nek2 (Homo sapiens) (UniProt P51955).
T2 sequence (whole entry): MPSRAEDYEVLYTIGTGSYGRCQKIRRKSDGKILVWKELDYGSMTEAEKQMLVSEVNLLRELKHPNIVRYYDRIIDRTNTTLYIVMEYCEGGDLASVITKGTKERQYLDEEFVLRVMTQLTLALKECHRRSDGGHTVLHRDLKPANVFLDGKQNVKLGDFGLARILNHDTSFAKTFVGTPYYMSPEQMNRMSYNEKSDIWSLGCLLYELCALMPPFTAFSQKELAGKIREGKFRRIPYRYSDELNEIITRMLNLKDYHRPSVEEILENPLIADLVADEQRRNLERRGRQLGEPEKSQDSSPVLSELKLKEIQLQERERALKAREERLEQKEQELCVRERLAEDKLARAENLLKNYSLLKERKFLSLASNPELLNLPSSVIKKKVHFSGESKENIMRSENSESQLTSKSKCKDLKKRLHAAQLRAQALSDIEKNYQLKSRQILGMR
Kind of assay: Inhibition of NEK2a (unknown origin) at 10 uM incubated for 30 mins in presence of [gamma-33P]ATP by multidrop micro reagent based assay relative to control; values are per cent of control.

Assay [7] has as its target MAP kinase-interacting serine/threonine-protein kinase 1 (Homo sapiens) (UniProt Q9BUB5). The experiment in a line: Inhibition of MNK1 (unknown origin) at 10 uM incubated for 30 mins in presence of [gamma-33P]ATP by multidrop micro reagent based assay relative to control. The essentials:
as §1

Assay [8] has as its target Leucine-rich repeat serine/threonine-protein kinase 2 (Mus musculus) (UniProt Q5S006). The experiment in a line: Inhibition of LRRK2 in mouse Swiss-3T3 cells at 2 uM using Nictide as substrate by immunoblot analysis. It is filed as cell-based.
The target of assay [9] is Leucine-rich repeat serine/threonine-protein kinase 2 (Homo sapiens, UniProt Q5S007, A2016T/G2019S). Kind of assay: Inhibition of GST-tagged LRRK2 G2019S/A2016T mutant (1326 to 2527 residues) (unknown origin) in presence of ATP.
Assay [10] concerns the target Myosin light chain kinase, smooth muscle (Homo sapiens) (UniProt Q15746). The experiment in a line: Inhibition of SmMLCK (unknown origin) at 0.1 uM incubated for 30 mins in presence of [gamma-33P]ATP by multidrop micro reagent based assay relative to control. The essentials:
as §1

The target in assay [11] is Tyrosine-protein kinase BTK (Homo sapiens) (UniProt Q06187). The experiment in a line: Inhibition of BTK (unknown origin) at 10 uM incubated for 30 mins in presence of [gamma-33P]ATP by multidrop micro reagent based assay relative to control; values are per cent of control.
Chain of Tyrosine-protein kinase BTK (Homo sapiens) (Q06187 whole entry): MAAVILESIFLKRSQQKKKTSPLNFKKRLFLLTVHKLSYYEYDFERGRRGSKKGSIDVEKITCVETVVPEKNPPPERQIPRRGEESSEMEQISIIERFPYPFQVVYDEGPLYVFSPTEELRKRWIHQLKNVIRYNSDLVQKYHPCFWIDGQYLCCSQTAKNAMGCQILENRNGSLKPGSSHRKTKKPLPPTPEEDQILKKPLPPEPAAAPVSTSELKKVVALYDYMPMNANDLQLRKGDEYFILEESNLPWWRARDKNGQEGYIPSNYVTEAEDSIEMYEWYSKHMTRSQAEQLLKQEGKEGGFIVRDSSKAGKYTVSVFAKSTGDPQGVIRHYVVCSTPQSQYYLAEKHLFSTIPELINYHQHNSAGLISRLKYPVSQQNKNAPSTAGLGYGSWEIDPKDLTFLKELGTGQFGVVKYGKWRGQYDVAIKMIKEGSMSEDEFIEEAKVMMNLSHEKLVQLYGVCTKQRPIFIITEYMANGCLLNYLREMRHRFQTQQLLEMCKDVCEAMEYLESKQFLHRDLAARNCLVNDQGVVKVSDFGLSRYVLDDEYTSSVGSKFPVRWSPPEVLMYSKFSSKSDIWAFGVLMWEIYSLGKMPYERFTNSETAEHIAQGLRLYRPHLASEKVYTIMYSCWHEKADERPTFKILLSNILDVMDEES
Assay [12] concerns the target Serine/threonine-protein kinase pim-2 (Homo sapiens) (UniProt Q9P1W9). Kind of assay: Inhibition of PIM2 (unknown origin) at 1 uM incubated for 30 mins in presence of [gamma-33P]ATP by multidrop micro reagent based assay relative to control; values are per cent of control.
The target in assay [13] is 3-phosphoinositide-dependent protein kinase 1 (Homo sapiens) (UniProt O15530). The experiment in a line: Inhibition of PDK1 (unknown origin) at 1 uM incubated for 30 mins in presence of [gamma-33P]ATP by multidrop micro reagent based assay relative to control; values are per cent of control.
The target of assay [14] is Rho-associated protein kinase 2 (Homo sapiens, UniProt O75116). Kind of assay: Inhibition of His6-tagged ROCK2 (2 to 543 residues) (unknown origin) using peptide as substrate incubated for 15 mins in presence of ATP by immunoblotting analysis. Background: Immunoblotting shows a protein as a band on a membrane.
Chain of Rho-associated protein kinase 2 (O75116 whole entry, the tested form may be a part): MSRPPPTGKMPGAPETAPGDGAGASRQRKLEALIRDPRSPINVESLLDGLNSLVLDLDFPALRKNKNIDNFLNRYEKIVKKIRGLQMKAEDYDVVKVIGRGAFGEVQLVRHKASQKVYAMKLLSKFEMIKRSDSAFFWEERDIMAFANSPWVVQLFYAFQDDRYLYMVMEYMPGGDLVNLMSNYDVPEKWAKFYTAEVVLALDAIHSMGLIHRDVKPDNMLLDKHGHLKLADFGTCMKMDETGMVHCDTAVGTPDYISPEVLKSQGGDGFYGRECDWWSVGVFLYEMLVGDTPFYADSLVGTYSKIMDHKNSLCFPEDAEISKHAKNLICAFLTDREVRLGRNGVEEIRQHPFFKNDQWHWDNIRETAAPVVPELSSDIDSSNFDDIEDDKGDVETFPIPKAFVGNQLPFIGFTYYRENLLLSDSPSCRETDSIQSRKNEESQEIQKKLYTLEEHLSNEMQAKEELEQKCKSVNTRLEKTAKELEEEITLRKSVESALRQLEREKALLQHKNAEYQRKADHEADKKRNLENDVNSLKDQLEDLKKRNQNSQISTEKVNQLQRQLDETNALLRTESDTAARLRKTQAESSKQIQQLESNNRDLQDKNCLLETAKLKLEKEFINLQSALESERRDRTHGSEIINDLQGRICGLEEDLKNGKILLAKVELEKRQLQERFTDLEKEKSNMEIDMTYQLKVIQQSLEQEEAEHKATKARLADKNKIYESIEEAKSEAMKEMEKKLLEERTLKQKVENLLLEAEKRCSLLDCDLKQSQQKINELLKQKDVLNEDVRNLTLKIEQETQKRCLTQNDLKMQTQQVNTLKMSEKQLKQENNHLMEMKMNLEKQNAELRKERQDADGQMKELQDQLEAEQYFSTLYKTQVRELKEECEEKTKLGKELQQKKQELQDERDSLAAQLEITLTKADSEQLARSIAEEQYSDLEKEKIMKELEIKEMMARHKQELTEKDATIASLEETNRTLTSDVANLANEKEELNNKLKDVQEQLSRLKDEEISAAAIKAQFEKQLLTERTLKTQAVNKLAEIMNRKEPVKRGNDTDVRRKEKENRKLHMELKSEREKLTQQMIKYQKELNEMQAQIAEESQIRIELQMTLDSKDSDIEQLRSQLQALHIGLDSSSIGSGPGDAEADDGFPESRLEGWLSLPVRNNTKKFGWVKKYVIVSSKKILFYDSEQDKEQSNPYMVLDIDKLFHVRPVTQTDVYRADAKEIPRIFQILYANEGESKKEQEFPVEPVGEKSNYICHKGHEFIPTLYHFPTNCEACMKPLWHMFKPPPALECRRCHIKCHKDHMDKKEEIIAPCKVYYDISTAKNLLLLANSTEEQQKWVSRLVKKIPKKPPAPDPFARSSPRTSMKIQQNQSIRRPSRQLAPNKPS
Assay [15] addresses Leucine-rich repeat serine/threonine-protein kinase 2 (Homo sapiens, UniProt Q5S007). Kind of assay: Inhibition of LRRK2 in human HEK293 cells assessed as inhibition of ERM phosphorylation at 10 uM incubated for 1 hr using LRRKtide as substrate in presence of sunitinib by immunoblot analysis. It is filed as cell-based. The essentials: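 SDS lysates were run on 4–12% gels and immunoblotted for ERM phosphorylation with pan-phospho-ERM antibody (1 μg/ml, with 10 μg/ml LRRKtide in blocking milk/TBST).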

Calls of active or inactive are those of the source. The calls are words filed in the database; no cut-off is given here.

Broadly, the inhibition is the change of the read-out against control, counted positive when it falls. By residual activity is commonly meant the signal under treatment as a percentage of the control signal. What is called IC50 is the concentration needed to halve the response being measured.

Chain of Mitogen-activated protein kinase kinase kinase 11 (Homo sapiens) (Q16584 whole entry, looked up): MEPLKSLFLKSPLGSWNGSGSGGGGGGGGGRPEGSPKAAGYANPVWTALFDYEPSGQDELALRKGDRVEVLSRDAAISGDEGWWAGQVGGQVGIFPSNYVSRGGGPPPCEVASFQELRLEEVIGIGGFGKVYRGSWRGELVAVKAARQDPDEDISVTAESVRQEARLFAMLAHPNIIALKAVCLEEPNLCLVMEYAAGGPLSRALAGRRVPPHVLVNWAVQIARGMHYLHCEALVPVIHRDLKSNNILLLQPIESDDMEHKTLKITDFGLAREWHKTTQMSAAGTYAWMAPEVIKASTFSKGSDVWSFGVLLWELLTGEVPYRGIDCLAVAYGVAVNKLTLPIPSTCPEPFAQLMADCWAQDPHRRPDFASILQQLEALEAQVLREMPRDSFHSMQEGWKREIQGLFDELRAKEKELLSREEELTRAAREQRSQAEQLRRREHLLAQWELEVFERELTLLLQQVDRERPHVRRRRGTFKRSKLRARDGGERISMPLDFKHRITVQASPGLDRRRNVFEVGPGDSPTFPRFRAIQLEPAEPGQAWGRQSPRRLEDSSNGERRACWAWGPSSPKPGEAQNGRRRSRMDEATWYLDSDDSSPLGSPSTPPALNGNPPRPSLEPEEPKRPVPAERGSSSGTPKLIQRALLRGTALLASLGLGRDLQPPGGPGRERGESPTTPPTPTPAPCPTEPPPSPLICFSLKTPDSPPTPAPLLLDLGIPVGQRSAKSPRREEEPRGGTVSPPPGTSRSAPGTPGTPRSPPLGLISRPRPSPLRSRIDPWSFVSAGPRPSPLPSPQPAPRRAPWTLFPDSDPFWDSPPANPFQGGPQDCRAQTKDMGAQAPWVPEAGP
Chain of Ribosomal protein S6 kinase alpha-5 (Homo sapiens) (O75582 whole entry, looked up): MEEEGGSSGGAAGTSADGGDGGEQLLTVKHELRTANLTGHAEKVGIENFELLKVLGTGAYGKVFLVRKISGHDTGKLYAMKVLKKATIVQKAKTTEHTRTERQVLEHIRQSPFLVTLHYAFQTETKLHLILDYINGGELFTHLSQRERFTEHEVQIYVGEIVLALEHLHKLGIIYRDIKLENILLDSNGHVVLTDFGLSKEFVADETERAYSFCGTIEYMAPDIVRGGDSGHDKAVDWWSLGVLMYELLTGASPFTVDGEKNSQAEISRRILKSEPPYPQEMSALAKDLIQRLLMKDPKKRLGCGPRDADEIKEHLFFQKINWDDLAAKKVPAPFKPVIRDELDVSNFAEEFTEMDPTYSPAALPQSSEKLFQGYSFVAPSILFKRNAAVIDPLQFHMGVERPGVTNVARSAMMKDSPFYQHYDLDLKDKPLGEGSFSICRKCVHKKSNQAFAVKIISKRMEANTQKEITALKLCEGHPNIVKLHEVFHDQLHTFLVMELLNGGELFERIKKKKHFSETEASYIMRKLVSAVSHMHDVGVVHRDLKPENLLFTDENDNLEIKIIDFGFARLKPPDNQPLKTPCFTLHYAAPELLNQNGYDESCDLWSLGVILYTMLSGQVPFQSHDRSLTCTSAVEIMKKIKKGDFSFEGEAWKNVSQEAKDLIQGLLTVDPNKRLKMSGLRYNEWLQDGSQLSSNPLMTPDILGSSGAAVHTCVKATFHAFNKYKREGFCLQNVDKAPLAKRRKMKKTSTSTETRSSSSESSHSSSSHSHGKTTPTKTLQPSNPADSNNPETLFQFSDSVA
Chain of MAP kinase-interacting serine/threonine-protein kinase 1 (Homo sapiens) (Q9BUB5 whole entry, looked up): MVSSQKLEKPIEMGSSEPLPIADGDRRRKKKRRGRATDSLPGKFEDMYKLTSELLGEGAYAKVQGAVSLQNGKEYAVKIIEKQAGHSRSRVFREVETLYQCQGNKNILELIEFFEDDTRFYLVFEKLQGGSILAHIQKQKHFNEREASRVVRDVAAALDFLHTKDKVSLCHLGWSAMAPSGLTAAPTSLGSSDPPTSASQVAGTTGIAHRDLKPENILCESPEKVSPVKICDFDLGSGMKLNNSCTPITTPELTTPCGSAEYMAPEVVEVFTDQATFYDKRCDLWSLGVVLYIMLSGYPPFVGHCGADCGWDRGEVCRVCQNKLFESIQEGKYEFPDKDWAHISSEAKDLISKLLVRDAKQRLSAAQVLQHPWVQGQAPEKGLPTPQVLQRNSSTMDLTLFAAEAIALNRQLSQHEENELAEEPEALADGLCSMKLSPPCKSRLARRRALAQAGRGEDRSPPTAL
Chain of Maternal embryonic leucine zipper kinase (Homo sapiens) (Q14680 whole entry, looked up): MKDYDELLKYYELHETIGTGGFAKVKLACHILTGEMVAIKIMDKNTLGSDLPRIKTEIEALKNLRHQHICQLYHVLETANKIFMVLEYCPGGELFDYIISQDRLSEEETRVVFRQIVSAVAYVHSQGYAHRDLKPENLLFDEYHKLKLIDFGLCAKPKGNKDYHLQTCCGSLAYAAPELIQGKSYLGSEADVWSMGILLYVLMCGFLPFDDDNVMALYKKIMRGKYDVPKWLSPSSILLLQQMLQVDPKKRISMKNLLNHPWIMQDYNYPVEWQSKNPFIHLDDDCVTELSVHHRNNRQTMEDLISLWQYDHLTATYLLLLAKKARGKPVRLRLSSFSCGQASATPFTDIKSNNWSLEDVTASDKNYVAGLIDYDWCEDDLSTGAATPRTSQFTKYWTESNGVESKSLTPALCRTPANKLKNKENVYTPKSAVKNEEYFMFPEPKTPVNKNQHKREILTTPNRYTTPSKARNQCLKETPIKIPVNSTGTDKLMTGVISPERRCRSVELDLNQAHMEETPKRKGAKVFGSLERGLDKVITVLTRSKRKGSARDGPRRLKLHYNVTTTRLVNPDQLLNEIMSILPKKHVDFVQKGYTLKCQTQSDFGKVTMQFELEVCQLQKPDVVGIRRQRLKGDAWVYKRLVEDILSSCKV

As to `C[C@@H](N)[C@H]1CC[C@H](C(=O)Nc2ccncc2)CC1`, the inhibition in assay [1] came to 100%; in [2], 41%; in assay [4], 110%; in assay [7] it was 20%. In addition, the residual activity in [3] was 96%; in [5], 79%; in assay [6], 104%.
`Cc1cncc2cccc(S(=O)(=O)N3CCCNC[C@@H]3C)c12`: in [8], the inhibition entry was “Active”. In addition, the IC50 in assay [9] is 3300 nM.
`CCN(CC)CCNC(=O)c1c(C)[nH]c(/C=C2\C(=O)Nc3ccc(F)cc32)c1C`: the inhibition in assay [10] was found to be 49%.
`O=S(=O)(c1cccc2cnccc12)N1CCCNCC1` [FASUDIL]: in assay [11], the residual activity was determined as 112%.
Regarding `CC1=C(C(=O)Nc2cc3cn[nH]c3cc2F)C(c2ccc(C(F)(F)F)cc2)CC(=O)N1` (stereo not given), the residual activity in assay [12] is 106%; in [13] it was 120%. For the same compound, in [14], the IC50 came to 63 nM. In assay [15], the inhibition entry was “inactive”.
